Reference: ChEMBL document CHEMBL3272021, “Quaternary pilocarpine derivatives as potential acetylcholine antagonists. 2. Alterations in the lactone and imidazole moieties” (J Med Chem, 1976)
Counter-ions that a name gives are not always drawn. The source made the active and inactive calls. The rule behind the calls is not given here.

What was measured:
Ileum [1] = test: Inhibition of acetylcholine-induced contraction in guinea pig ileum at 10 ug/ml; type: functional, Cavia porcellus; conditions: for inhibition at 10 µg/mL: Cavia porcellus, Ileum
Method in brief: (§1)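 Terminal guinea pig ileum segment in a 5-ml organ bath of Tyrode solution at 35°, with isometric kymograph recording. Control contractions were elicited with 0.1 μg AcCh. Compound was added, and AcCh followed 1 min later without washing. The value is percent reduction of the control AcCh response, averaged over two separate assays. Concentrations are final per ml of bath fluid.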

Mus musculus [2] = test: Antidotal activity in ip dosed male mouse assessed as inhibition of tetraethylpyrophosphate-induced intoxication drug administered 5 mins prior to subcutaneously administration of 3 X LD50 of TEPP in presence of 25 mg/kg atropine sulfate; type: functional, organism-based; set-up: dose 25 mg/kg; conditions: at 25 mg/kg
Method in brief: (§2)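 Male mice, 20 g body weight. Compound was dissolved in saline or propylene glycol and given ip at the maximal dose (up to 100 mg/kg) that caused no observable symptoms alongside atropine sulfate (25 mg/kg), per preliminary groups of four mice. It was co-injected with atropine 5 min before sc 3 × LD50 TEPP. Surviving mice were scored from two experiments of five animals each.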

Ileum [3] = test: Inhibition of acetylcholine-induced contraction in guinea pig ileum at 0.1 ug/ml; type: functional; conditions: Cavia porcellus; method in brief: as §1
Ileum [4] = test: Toxicity in guinea pig ileum assessed as spasmogenic activity relative to 0.6 ug/ml pilocarpine; type: tissue-based, Cavia porcellus; conditions: ex_vivo
Method in brief: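 Guinea pig terminal ileum in a 5-ml Tyrode bath at 35°, with isometric kymograph recording at 16× magnification. Contact time was 30 sec with a 2-min cycle. Reference contractions used pilocarpine (0.6 μg). Compounds were applied at several concentrations, and potency relative to pilocarpine was calculated from contraction heights.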

Ileum [5] = test: Toxicity in guinea pig ileum assessed as spasmogenic activity treated 1 min after addition of 10 ng/ml muscarinic acetylcholine receptor antagonist atropine sulphate; type: tissue-based, Cavia porcellus
Ileum [6] = test: Inhibition of acetylcholine-induced contraction in guinea pig ileum at 2 ug/ml; type: functional; conditions: Cavia porcellus; method in brief: as §1
Mus musculus [7] = test: Antidotal activity in male mouse assessed as inhibition of tetraethylpyrophosphate-induced intoxication at 100 mg/kg, ip drug administered 5 mins prior to subcutaneously administration of 3 X LD50 of TEPP in presence of 25 mg/kg atropine sulfate; type: functional, organism-based; method in brief: as §2
Ileum [8] = test: Inhibition of acetylcholine-induced contraction in guinea pig ileum at 0.4 ug/ml; type: functional; conditions: Cavia porcellus; method in brief: as §1
Ileum [9] = test: Toxicity in guinea pig ileum assessed as spasmogenic activity at 0.6 ug/ml; type: tissue-based, Cavia porcellus
Mus musculus [10] = test: Antidotal activity in male mouse assessed as inhibition of tetraethylpyrophosphate-induced intoxication at 50 mg/kg, ip drug administered 5 mins prior to subcutaneously administration of 3 X LD50 of TEPP in presence of 25 mg/kg atropine sulfate; type: functional, organism-based; method in brief: as §2
Ileum [11] = test: Inhibition of acetylcholine-induced contraction in guinea pig ileum at 1 ug/ml; type: functional; conditions: Cavia porcellus; method in brief: as §1
Ileum [12] = test: Inhibition of acetylcholine-induced contraction in guinea pig ileum at 0.03 ug/ml; conditions: Cavia porcellus, read-out: INH
Mus musculus [13] = test: Antidotal activity in male mouse assessed as inhibition of tetraethylpyrophosphate-induced intoxication at 25 mg/kg, ip drug administered 5 mins prior to subcutaneously administration of 3 X LD50 of TEPP in presence of 25 mg/kg atropine sulfate; type: functional, organism-based; method in brief: as §2

CCC1C(=O)OCC1Cc1c[n+](C/C(=N/O)c2ccc([N+](=O)[O-])cc2)cn1C (stereo not given)
inhibition at 10 µg/mL (Ileum [1]): 90%
inhibition (Mus musculus [2]): inactive

CCC(C(=O)NO)C(CO)Cc1c[n+](CC(=O)c2ccc([N+](=O)[O-])cc2)cn1C.[Br-] (stereo not given)
inhibition at 0.1 µg/mL (Ileum [3]): 0%
inhibition (Mus musculus [2]): inactive
fold change (FC) (Ileum [4]): 0.1
Activity (Ileum [5]): Non-toxic

CCC(C(=O)NO)C(CO)Cc1c[n+](C/C(=N\O)c2ccc(Br)cc2)cn1C (stereo not given)
inhibition at 10 µg/mL (Ileum [1]): 55%

CCC1C(=O)OCC1Cc1c[n+](C/C(=N\O)c2ccc(-c3ccccc3)cc2)cn1C (stereo not given) [listing 1 of 2 here]
inhibition (Mus musculus [2]): inactive

CCC1C(=O)OCC1Cc1c[n+](CCO)cn1C.[Br-] (stereo not given)
inhibition at 0.1 µg/mL (Ileum [3]): 0%
inhibition (Mus musculus [2]): inactive
fold change (FC) (Ileum [4]): 0.1
Activity (Ileum [5]): Non-toxic

CCC(C(=O)NO)C(CO)Cc1c[n+](C/C(=N\O)c2ccc([N+](=O)[O-])cc2)cn1C.[Br-] (stereo not given)
inhibition at 2 µg/mL (Ileum [6]): 0%
fold change (FC) (Ileum [4]): 0.01
Activity (Ileum [5]): Non-toxic

CCC1C(=O)OCC1Cc1c[n+](C/C(=N\O)c2ccc(-c3ccccc3)cc2)cn1C (stereo not given) [listing 2 of 2 here]
inhibition at 10 µg/mL (Ileum [1]): 100%

CCC(C(=O)NO)C(CO)Cc1c[n+](Cc2ccc(Cl)c(Cl)c2)cn1C (stereo not given)
inhibition at 10 µg/mL (Ileum [1]): 25%
inhibition (Mus musculus [7]): Active

CCC1C(=O)OCC1Cc1c[n+](CCCOC(C)=O)cn1C.[Br-] (stereo not given)
inhibition at 0.4 µg/mL (Ileum [8]): 0%
fold change (FC) (Ileum [4]): 0.05
Activity (Ileum [5]): Non-toxic

CCC1C(=O)OCC1Cc1c[n+](CC(=O)c2ccc(Br)cc2)cn1C (stereo not given)
inhibition at 10 µg/mL (Ileum [1]): 90%
inhibition (Mus musculus [7]): inactive

CC[C@@H]1C(=O)OC[C@@H]1Cc1cncn1C [PILOCARPINE]
Activity (Ileum [9]): Toxic

CCC1C(=O)OCC1Cc1c[n+](C/C(=N\O)c2ccccc2)cn1C (stereo not given)
inhibition at 10 µg/mL (Ileum [1]): 30%
inhibition (Mus musculus [10]): Active

CCC1C(=O)OCC1Cc1c[n+](CC(=O)c2ccc([N+](=O)[O-])cc2)cn1C.[Br-] (stereo not given)
inhibition at 1 µg/mL (Ileum [11]): 0%
inhibition (Mus musculus [2]): inactive
fold change (FC) (Ileum [4]): 0.01

CCC(C(=O)NO)C(CO)Cc1c[n+](CC(=O)c2ccc(Br)cc2)cn1C (stereo not given)
inhibition at 10 µg/mL (Ileum [1]): 80%
inhibition (Mus musculus [2]): inactive

CCC1C(=O)OCC1Cc1c[n+](CCCO)cn1C.[Br-] (stereo not given)
inhibition at 0.4 µg/mL (Ileum [8]): 0%
fold change (FC) (Ileum [4]): 0.05
Activity (Ileum [5]): Non-toxic

CCC(C(=O)NO)C(CO)Cc1c[n+](CC)cn1C (stereo not given)
inhibition at 10 µg/mL (Ileum [1]): 55%

CCC1C(=O)OCC1Cc1c[n+](CCOC(C)=O)cn1C.[Br-] (stereo not given)
inhibition at 0.1 µg/mL (Ileum [3]): 0%
inhibition (Mus musculus [7]): inactive
fold change (FC) (Ileum [4]): 0.1
Activity (Ileum [5]): Non-toxic

CCC1C(=O)OCC1Cc1c[n+](C/C(=N\O)c2ccc(Br)cc2)cn1C.[Br-] (stereo not given)
inhibition (INH) (Ileum [1]): 100%

CCC1C(=O)OCC1Cc1c[n+](C/C(=N\O)c2ccc(Br)cc2)cn1C.[Cl-] (stereo not given)
inhibition (INH) (Ileum [1]): 50%

CN1[C@@H]2CC[C@H]1C[C@@H](OC(=O)C(CO)c1ccccc1)C2 (stereo not given in full) [ATROPINE SULFATE]
inhibition at 0.03 µg/mL (Ileum [12]): 100%
inhibition (Mus musculus [2]): inactive

CC[C@H]1C(=O)OC[C@@H]1Cc1cncn1C
fold change (FC) (Ileum [4]): 0.02
Activity (Ileum [5]): Non-toxic

CCC1C(=O)OCC1Cc1c[n+](CC(=O)c2ccc(-c3ccccc3)cc2)cn1C (stereo not given)
inhibition at 10 µg/mL (Ileum [1]): 100%
inhibition (Mus musculus [2]): inactive

CCC1C(=O)OCC1Cc1c[n+](C/C(=N\O)c2ccc(-c3ccccc3)cc2)cn1C.[Cl-] (stereo not given)
inhibition (INH) (Ileum [1]): 80%

CCC(C(=O)NO)C(CO)Cc1c[n+](C/C(=N\O)c2ccc(-c3ccccc3)cc2)cn1C (stereo not given)
inhibition at 10 µg/mL (Ileum [1]): 53%

CCC1C(=O)OCC1Cc1c[n+](C/C(=N\O)c2ccc(Br)cc2)cn1C (stereo not given)
inhibition (Mus musculus [2]): inactive
inhibition (Mus musculus [13]): Active

CCC(C(=O)NO)C(CO)Cc1c[n+](Cc2ccc(Br)cc2)cn1C (stereo not given)
inhibition at 10 µg/mL (Ileum [1]): 95%
inhibition (Mus musculus [7]): Active

CCC(C(=O)NO)C(CO)Cc1c[n+](Cc2ccc(C)cc2)cn1C (stereo not given)
inhibition at 10 µg/mL (Ileum [1]): 55%
inhibition (Mus musculus [7]): Active
